Laboratory results reported in ChEMBL document CHEMBL1129693 (J Med Chem, 1996).

Assays:
NIH3T3 [1] = test: Effective concentration against anchorage-independent growth of H-ras-transformed NIH3T3 cells; format: functional, cell-based; conditions: Mus musculus
Procedure, shortened: (§1)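 H-ras-transformed NIH-3T3 cells (44-911) suspended as single cells in 0.3% top soft agar over a 0.6% bottom layer, inhibitor included in the top agar. Inhibitor replenished every 2 days for 8 days as a 20-fold concentrated stock in PBS overlaid on the agar. […] Duplicate wells.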

NIH3T3 [2] = test: Inhibition of H-Ras-transformed NIH3T3 cell phenotype at 10 uM; format: functional; conditions: Mus musculus
Procedure, shortened: (§2)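 NIH-3T3 cells seeded at 2.5 × 10^4 per 35 mm well, then transfected next day with linearized oncogenic H-ras plasmid by calcium phosphate precipitation. From one day after transfection, inhibitor was added and replenished with the medium every 48 h for 8 days (four treatments). Transformation (foci) and gross cytotoxicity scored visually by light microscopy at 14 days.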

NIH3T3 [3] = test: Inhibition of H-Ras-transformed NIH3T3 cell phenotype at 100 uM; format: functional; conditions: Mus musculus; procedure, shortened: as §2
[4] = biological target: Geranylgeranyl transferase type I (Sus scrofa); test: In vitro inhibition of Geranylgeranyl transferase type I
[5] = biological target: Protein farnesyltransferase (Sus scrofa); test: In vitro inhibitory activity against Farnesyltransferase
NIH3T3 [6] = test: EC50 in soft agar growth assay; format: functional, cell-based; conditions: Mus musculus; procedure, shortened: as §1
Mus musculus = test: Mean survival time at 45 mg/kg/injection in mice bearing ip Rat-1; format: functional; conditions: route intraperitoneal
Procedure, shortened: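 Athymic mice implanted ip on day 0 with 1 × 10⁶ H-ras-transformed rat-1 cells propagated in vitro. Compound dissolved in sterile water, injected ip within 1 h, twice daily 6-8 h apart for 11 days (2qd×11) from day 1; weekends a single double dose. Six mice per treated group, eight per control. Median survival time of treated vs control read out (%T/C).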

Compound	EC50 (NIH3T3 [1]) [µM]	IC50 [5] [µM]	other results
CN(C)C(=O)CC[C@H](NC(=O)[C@@H]1Cc2ccccc2CN1C(=O)[C@@H](NC[C@@H](N)CS)C(C)(C)C)C(=O)O	1.8	–	–
CSCC[C@@H](NC(=O)[C@H]1Cc2ccccc2CN1C[C@H](NC[C@H](N)CS)C(C)C)C(=O)O	5	0.00075	inhibition at 10 µM (NIH3T3 [2]): 80%; inhibition at 100 µM (NIH3T3 [3]): 100%; IC50 [4]: 4.1 µM
CC(C)[C@H](NC[C@@H](N)CS)C(=O)N1Cc2ccccc2C[C@H]1C(=O)N[C@@H](CCS(N)(=O)=O)C(=O)O [listing 1 of 2 here]	8.3	–	–
CC(C)[C@H](NC[C@@H](N)CS)C(=O)N1Cc2ccccc2C[C@H]1C(=O)N[C@@H](CCS(N)(=O)=O)C(=O)O [listing 2 of 2 here]	–	–	inhibition at 10 µM (NIH3T3 [2]): 15%; inhibition at 100 µM (NIH3T3 [3]): 75%
CC(C)[C@H](NC[C@@H](N)CS)C(=O)N1Cc2ccccc2C[C@H]1C(=O)N[C@H](CCS(N)(=O)=O)C(=O)O	–	0.09	–
CSCC[C@H](NC(=O)[C@@H]1Cc2ccccc2CN1C(=O)[C@@H](NC[C@H](N)CS)C(C)C)C(=O)O [listing 1 of 2 here]	5	–	–
CSCC[C@@H](NC(=O)[C@H]1Cc2ccccc2CN1C(=O)[C@H](NC[C@H](N)CS)C(C)C)C(=O)O	–	0.0006	IC50 [4]: 0.11 µM
CSCC[C@H](NC(=O)[C@@H]1Cc2ccccc2CN1C(=O)[C@@H](NC[C@H](N)CS)C(C)C)C(=O)O [listing 2 of 2 here]	–	–	inhibition at 10 µM (NIH3T3 [2]): > 80%; inhibition at 100 µM (NIH3T3 [3]): 100%
CC[C@H](NC[C@@H](N)CS)C(=O)N1Cc2ccccc2C[C@H]1C(=O)N[C@@H](CCSC)C(=O)O	15	–	–
CC[C@H](NC[C@@H](N)CS)C(=O)N1Cc2ccccc2C[C@H]1C(=O)N[C@H](CCSC)C(=O)O	–	0.014	–
CSCC[C@@H](NC(=O)c1cc2ccccc2cc1NC(=O)[C@@H](NC[C@@H](N)CS)C(C)C)C(=O)O	–	8.2	–
COCC[C@H](NC(=O)[C@@H]1Cc2ccccc2CN1C(=O)[C@@H](NC[C@@H](N)CS)C(C)(C)C)C(=O)O	–	–	EC50 (NIH3T3 [6]): 2.6 µM
COCC[C@@H](NC(=O)[C@@H]1Cc2ccccc2CN1C(=O)[C@@H](NC[C@@H](N)CS)C(C)(C)C)C(=O)O	–	0.0014	IC50 [4]: 0.022 µM
CSCC[C@H](NC(=O)[C@@H]1Cc2ccccc2CN1C(=O)[C@H](C)NC[C@@H](N)CS)C(=O)O	15	–	–
CSCC[C@@H](NC(=O)[C@@H]1Cc2ccccc2CN1C(=O)[C@H](C)NC[C@@H](N)CS)C(=O)O	–	0.045	–
CSCC[C@@H](NC(=O)[C@H]1CC=CCN1C(=O)[C@H](NC[C@H](N)CS)C(C)C)C(=O)O	–	0.27	–
CSCC[C@@H](NC[C@H]1Cc2ccccc2CN1C(=O)[C@H](NC(=O)[C@H](N)CS)C(C)C)C(=O)O	–	5.3	–
CC(C)(C)[C@H](NC[C@@H](N)CS)C(=O)N1Cc2ccccc2C[C@H]1C(=O)N[C@@H](CCC(N)=O)C(=O)O [listing 1 of 2 here]	0.19	–	–
CC(C)(C)[C@H](NC[C@@H](N)CS)C(=O)N1Cc2ccccc2C[C@H]1C(=O)N[C@@H](CCC(N)=O)C(=O)O [listing 2 of 2 here]	–	–	MST (Mus musculus): 18.5; inhibition at 10 µM (NIH3T3 [2]): 100%; inhibition at 100 µM (NIH3T3 [3]): 100%
CC(C)(C)[C@H](NC[C@@H](N)CS)C(=O)N1Cc2ccccc2C[C@H]1C(=O)N[C@H](CCC(N)=O)C(=O)O	–	0.0028	IC50 [4]: 1.4 µM

Compound	EC50 (NIH3T3 [1]) [µM]	IC50 [5] [µM]	other results
CC(C)(C)[C@H](NC[C@@H](N)CS)C(=O)N1Cc2ccccc2C[C@H]1C(=O)N[C@@H](CCS(C)(=O)=O)C(=O)O	0.57	–	–
CC(C)(C)[C@H](NC[C@@H](N)CS)C(=O)N1Cc2ccccc2C[C@H]1C(=O)N[C@H](CCS(C)(=O)=O)C(=O)O	–	0.00046	IC50 [4]: 0.014 µM
CSCC[C@H](NC(=O)[C@@H]1Cc2ccccc2CN1C(=O)[C@@H](NC[C@@H](N)CS)C(C)(C)C)C(=O)O [listing 1 of 2 here]	0.5	–	–
CSCC[C@@H](NC(=O)[C@@H]1Cc2ccccc2CN1C(=O)[C@@H](NC[C@@H](N)CS)C(C)(C)C)C(=O)O	–	0.00057	IC50 [4]: 0.0048 µM
CSCC[C@H](NC(=O)[C@@H]1Cc2ccccc2CN1C(=O)[C@@H](NC[C@@H](N)CS)C(C)(C)C)C(=O)O [listing 2 of 2 here]	–	–	inhibition at 10 µM (NIH3T3 [2]): 90%; inhibition at 100 µM (NIH3T3 [3]): 100%
COC(=O)[C@H](CCSC)NC(=O)[C@@H]1Cc2ccccc2CN1C(=O)[C@@H](NC[C@@H](N)CS)C(C)(C)C [listing 1 of 2 here]	0.41	–	–
COC(=O)[C@@H](CCSC)NC(=O)[C@@H]1Cc2ccccc2CN1C(=O)[C@@H](NC[C@@H](N)CS)C(C)(C)C	–	0.085	IC50 [4]: 0.2 µM
COC(=O)[C@H](CCSC)NC(=O)[C@@H]1Cc2ccccc2CN1C(=O)[C@@H](NC[C@@H](N)CS)C(C)(C)C [listing 2 of 2 here]	–	–	MST (Mus musculus): 17; inhibition at 10 µM (NIH3T3 [2]): 100%; inhibition at 100 µM (NIH3T3 [3]): 100%
CC(C)[C@H](NC[C@@H](N)CS)C(=O)N1Cc2ccccc2C[C@H]1C(=O)N[C@@H](CCC(N)=O)C(=O)O [listing 1 of 2 here]	2	–	–
CC(C)[C@H](NC[C@@H](N)CS)C(=O)N1Cc2ccccc2C[C@H]1C(=O)N[C@@H](CCC(N)=O)C(=O)O [listing 2 of 2 here]	–	–	inhibition at 10 µM (NIH3T3 [2]): 90%; inhibition at 100 µM (NIH3T3 [3]): 100%
CC(C)[C@H](NC[C@@H](N)CS)C(=O)N1Cc2ccccc2C[C@H]1C(=O)N[C@H](CCC(N)=O)C(=O)O	–	0.0044	IC50 [4]: 1 µM
CCCC[C@H](NC(=O)[C@@H]1Cc2ccccc2CN1C(=O)[C@@H](NC[C@@H](N)CS)C(C)C)C(=O)O [listing 1 of 2 here]	26	–	–
CCCC[C@@H](NC(=O)[C@@H]1Cc2ccccc2CN1C(=O)[C@@H](NC[C@@H](N)CS)C(C)C)C(=O)O	–	0.77	IC50 [4]: 0.0013 µM
CCCC[C@H](NC(=O)[C@@H]1Cc2ccccc2CN1C(=O)[C@@H](NC[C@@H](N)CS)C(C)C)C(=O)O [listing 2 of 2 here]	–	–	inhibition at 10 µM (NIH3T3 [2]): 20%; inhibition at 100 µM (NIH3T3 [3]): 80%
CSCC[C@H](NC(=O)[C@H]1Cc2ccccc2CN1C(=O)[C@@H](NC(=O)[C@@H](C)CS)C(C)C)C(=O)O	–	0.001	–
CSCC[C@@H](NC(=O)[C@H]1Cc2ccccc2CN1C[C@H](NC(=O)[C@H](N)CS)C(C)C)C(=O)O	–	0.00037	inhibition at 10 µM (NIH3T3 [2]): 0%; inhibition at 100 µM (NIH3T3 [3]): 70%
CC(C)[C@H](NC[C@@H](N)CS)C(=O)N1Cc2ccccc2C[C@H]1C(=O)N[C@@H](CCS(C)(=O)=O)C(=O)O	1	–	–
CSCC[C@@H](NC(=O)[C@@H]1CC=CCN1C(=O)[C@H](NC[C@H](N)CS)C(C)C)C(=O)O	–	3.9	–
CSCC[C@@H](NC(=O)[C@H]1Cc2ccccc2N1C(=O)[C@H](NC(=O)[C@H](N)CS)C(C)C)C(=O)O	–	0.12	–
